The results in this text go back to ChEMBL document CHEMBL1149895, “Steroids and flavonoids from Physalis alkekengi var. franchetii and their inhibitory effects on nitric oxide production” (J Nat Prod, 2008).

This experiment has as its system RAW264.7. Nature of the experiment: Inhibition of LPS-induced nitric oxide production in mouse RAW264.7 cells assessed as nitrite formation. In kind it is functional, cell-based. The procedure, abridged: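 RAW 264.7 cells in RPMI 1640 with 10% heat-inactivated FBS, penicillin and streptomycin, seeded at 1 × 10^5 cells/well and allowed to adhere 2 h at 37 °C in 5% CO2. LPS 1 µg/mL with or without compound (DMSO 0.2% v/v final) for 24 h. Supernatant nitrite read by Griess reagent against a 0–100 µM sodium nitrite line. Inhibition taken relative to LPS-only and untreated wells. Triplicate, mean ± SD of three independent experiments.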
In the case of `C[C@]12CCC(=O)C=C1CC[C@@H]1[C@@H]2[C@@H](O)C[C@@]2(C)[C@H]1CC[C@]2(O)C(=O)CO` [HYDROCORTISONE], the IC50 is 64.3 µM.
With `C[C@]12C(=O)C[C@H](O)C=C1C=C[C@@H]1[C@@H]2CC[C@]2(O)C(=O)O[C@@]3(C)[C@H]4C[C@]5(C)[C@@H](CO[C@@]16O[C@@]32[C@H]5C6=O)C(=O)O4` [ISOPHYSALIN G], the IC50 is 64 µM.
`O=c1cc(-c2ccc(O)c(O)c2)oc2cc(O)cc(O)c12` [LUTEOLIN]: the IC50 turned out to be 7.39 µM.
On to `COc1cc(O)c2c(=O)c(O)c(-c3ccc(OC)c(O)c3)oc2c1` [OMBUINE], for which the IC50 is 2.23 µM.
For `C=C1C(=O)O[C@@H]2C[C@@]1(C)[C@@H]1C(=O)[C@]3(O)O[C@]14[C@@]2(C)OC(=O)[C@@]4(O)CC[C@H]1[C@H]3[C@H](O)C=C2CC=CC(=O)[C@@]21C` [PHYSALIN A], the IC50 turned out to be 2.57 µM.
With `C[C@]12C(=O)C=CCC1=CC[C@@H]1[C@@H]2CC[C@]2(O)C(=O)O[C@@]3(C)[C@H]4C[C@]5(C)[C@@H](CO[C@@]16O[C@@]32[C@H]5C6=O)C(=O)O4` [PHYSALIN B], the IC50 was determined as 0.84 µM.
For `C[C@@]12C[C@H]3OC(=O)[C@@H]1CO[C@]14O[C@]5([C@H]2C1=O)[C@@](O)(CC[C@H]1[C@H]4C[C@H]2O[C@]24CC=CC(=O)[C@]14C)C(=O)O[C@@]35C` [PHYSALIN F], the IC50 was 0.33 µM.
`CO[C@H]1C=C2C=C[C@@H]3[C@H](CC[C@]4(O)C(=O)O[C@@]5(C)[C@H]6C[C@](C)([C@H](C)C(=O)O6)[C@H]6[C@@]3(O)C(=O)O[C@@]654)[C@@]2(C)C(=O)C1` [PHYSALIN I]: the IC50 came out at 84 µM.
On to `C[C@@H]1C(=O)O[C@@H]2C[C@@]1(C)[C@@H]1C(=O)[C@]3(O)O[C@]14[C@@]2(C)OC(=O)[C@@]4(O)CC[C@H]1[C@H]3[C@H](O)C=C2CC=CC(=O)[C@@]21C` [PHYSALIN O], for which the half-inhibitory concentration (IC50) was determined as 17.1 µM.
Take `C[C@]12C(=O)C[C@@H](O)CC1=CC[C@@H]1[C@@H]2CC[C@]2(O)C(=O)O[C@@]3(C)[C@H]4C[C@]5(C)[C@@H](CO[C@@]16O[C@@]32[C@H]5C6=O)C(=O)O4` [PHYSALIN Y]: the IC50 was found to be 79.2 µM.
Take `C[C@]12C(=O)C[C@@H](O)C=C1C=C[C@@H]1[C@@H]2CC[C@]2(O)C(=O)O[C@@]3(C)[C@H]4C[C@]5(C)[C@@H](CO[C@@]16O[C@@]32[C@H]5C6=O)C(=O)O4` [PHYSALIN Z]: the half-maximal inhibitory concentration (IC50) turned out to be 75.7 µM.
